Assay results as given in publication PMC8721857 (Oncology Letters, 2021).

Key:
[1] = tested on: A2780cis cells; test: Colony formation assay, A2780cis; assay type: cell-based
In short: (§1)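 A2780 (1×10^3) or A2780cis (2×10^3) cells were seeded per 3.5-cm dish and grown 24 h. They were exposed 72 h to test compound or cisplatin at 1X or 2X IC50, then PBS-washed. Fresh medium followed for 5 days at 37°C. Staining was 0.5% crystal violet in 25% methanol, 10 min RT. Clusters of ≥50 cells were counted by microscope. Colonies expressed as % of control.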

[2] = tested on: A2780 cells; test: Colony formation assay, A2780; assay type: cell-based
In short: as §1

[3] = IC50 and 2X IC50 concentrations, 72 h treatment, vs control

What does the source list for `N.N.[Cl][Pt][Cl]` [cisplatin]?
colony formation [1, 3]: almost completely inhibited; cells per colony after treatment (unable to divide) ([1]; colony formation assay): 3–5 cells/colony; colony formation [2, 3]: almost completely inhibited; cells per colony after treatment (unable to divide) ([2]; colony formation assay): 3–5 cells/colony
